TNAP inh hi DEA: human TNAP enzyme inhibitors, primary screen, biochemical, luminescent, high phosphate acceptor level, uHTS | purified TNAP, CDP-star luminescence, 1 M DEA | inhibition, % at 20 µM | actives 0.03% (n = 200,000) | AID 1135, 2008;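 active means over 50% inhibition of tissue-nonspecific alkaline phosphatase at 20 µM in the single-dose screen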;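 further: plate controls were DMSO wells for no effect and EDTA-quenched wells as full inhibition for full effect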
Target sequence (P05186 whole entry, looked up): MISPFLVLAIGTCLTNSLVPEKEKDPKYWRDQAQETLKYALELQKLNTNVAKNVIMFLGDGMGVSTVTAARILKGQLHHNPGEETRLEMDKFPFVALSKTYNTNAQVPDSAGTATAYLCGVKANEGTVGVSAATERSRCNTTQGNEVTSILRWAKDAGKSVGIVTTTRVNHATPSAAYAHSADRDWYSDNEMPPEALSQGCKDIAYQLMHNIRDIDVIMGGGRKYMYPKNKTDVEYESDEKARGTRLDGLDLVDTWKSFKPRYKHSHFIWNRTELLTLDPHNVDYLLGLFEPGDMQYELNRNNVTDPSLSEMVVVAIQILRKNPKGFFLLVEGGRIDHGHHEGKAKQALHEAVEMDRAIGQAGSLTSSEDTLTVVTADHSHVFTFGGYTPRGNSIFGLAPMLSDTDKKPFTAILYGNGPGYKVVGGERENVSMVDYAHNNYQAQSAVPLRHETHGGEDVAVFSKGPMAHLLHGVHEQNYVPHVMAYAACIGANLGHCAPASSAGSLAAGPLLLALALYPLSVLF
L major viab: Leishmania major promastigote growth inhibition, primary screen; Leishmania major promastigotes, resazurin fluorescence viability; inhibition, % at 10 µM; actives 9% (n = 200,000); in the data active means inhibition above about 50%;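 further: promastigotes grown with compound for 44 hours at 28 °C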
TNAP act hiacc: TNAP activators at high phosphate acceptor level, primary screen, biochemical, luminescence, uHTS; AID 1136, 2008; activation factor at 20 µM; Alkaline phosphatase, tissue-nonspecific isozyme (Homo sapiens), P05186; purified TNAP, CDP-star luminescence, 1 M DEA, 30 min; hits give high values; 0 = EDTA background, 1 = DMSO-only activity; 200,000 tested, under 10 active;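 active means activation factor at least 2 at 20 µM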
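Dosing: 20 µM single point. System: human TNAP. Amount: TNAP 1/800 final. Incubation: 30 min, room temperature. Read-out: TNAP activation factor scaled between EDTA and DMSO control wells. Signal: luminescence from CDP-star hydrolysis. Medium: 1 M DEA, pH 9.8, Mg2+, Zn2+. Control set: EDTA negative control, DMSO positive control.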
TNAP inh no acc: human TNAP enzyme inhibitors, primary screen, biochemical, luminescent, no phosphate acceptor, uHTS; actives 0.26% (n = 200,000); AID 1012, 2008; Alkaline phosphatase, tissue-nonspecific isozyme (Homo sapiens), P05186; inhibition, % at 20 µM; purified TNAP, CDP-star luminescence, 30 min;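 active means tissue-nonspecific alkaline phosphatase inhibition above about 50% at 20 µM in the single-dose screen, limit read from the data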;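 further: 0% = DMSO negative control and 100% = EDTA positive control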
HCT116 bCat-KO: primary screen for growth suppressors in beta-catenin knockout HCT116 cells (colon tumor, human); AID 818, 2007; viability, % at 10 µM; HCT116 beta-catenin knockout viability, CellTiter-Glo, 60 h; hits give low values; actives 1.5% (n = 140,000);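 active means viability at or under a set limit, the compound median less 4 SD, cut at about 6% in these data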;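 further: 0% = Hyamine 1622 control at 20 µM and 100% = untreated cell control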
PTEN del growth: growth suppression of PTEN-null HCT116, primary screen, cell-based, CellTiter-Glo. HCT116 PTEN-null viability, 60 h; hits give low values. actives 1.2% (n = 140,000). viability, % at 10 µM;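 active means viability at or below a set limit, 4 SD under the median of all tested compounds, cut at about 3.7% in these data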;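 further: PTEN knockout HCT116 line with beta catenin targeted HCT116 as companion control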
Lmaj promast 1uM: Leishmania major promastigote growth inhibition, confirmation, 1 µM repeat of primary hits; inhibition, % at 1 µM; shares compounds with L major viab; L. major promastigote growth, resazurin fluorescence, 48 h; actives 13% (n = 1,100); AID 1258, 2008;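 active means inhibition above about 50% in both repeat tests, limit read from the data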
The depositor's hits bear a star; . = not tested or not shown. Rows were chosen to be rich in hits. Some 9.6% of all compounds tested hit in one or more screens of this group.

SMILES	TNAP inh hi DEA	L major viab	TNAP act hiacc	TNAP inh no acc	HCT116 bCat-KO	PTEN del growth	Lmaj promast 1uM
CSc1nnc(-c2cc(-c3ccc(C)cc3)nc3ccccc23)o1	-5	64*	1.1	-3	89	99	-9
CCS(=O)(=O)n1nc(-c2ccco2)nc1SC	-8	-5	1.1	4	91	98	.
COC(=O)c1ccc(Sc2nnnn2-c2ccccc2)c([N+](=O)[O-])c1	-1	99*	1	-4	6.0*	6	-1
COc1cccc(C2=CC(c3cccc(OC)c3OC(F)F)n3nnnc3N2)c1 (stereo not given)	-3	2	1	-5	64	63	.
Nc1ccc2nn(-c3cccc4ccccc34)nc2c1	7	99*	0.9	0	65	77	-9
CCOC(=O)c1c(NC(C)=O)sc2c(OC)c(Br)ccc12	6	-1	0.9	-2	62	76	.
Cn1c(-c2ccc(-c3ccccc3)cc2)c[nH]c1=S	2	57*	1	33	103	87	-4
Cc1ccc2sc(NNC(=O)c3cc(-c4cccs4)nc4ccccc34)nc2c1C	3	2	1	-10	4.8*	4	.
C/C(CCN1CCCCc2nc(C)c(C)cc21)=N\O[C@@H](C)CN1CCCCc2nc(C)c(C)cc21	-2	68*	1	-2	23	29	15
O=C(N/N=C/c1cn(-c2cccs2)nc1-c1ccccc1)c1ccccc1Br	-2	13	1	-6	46	22	.
CC1CC(C)(C)NC(=S)N1CCC(=O)N1CCN(c2ccccc2)CC1 (stereo not given)	-5	7	1	-2	.	.	.
Fc1ccccc1Sc1ccccc1CNC1=NCCN1	-2	99*	1	1	69	64	5
CCc1cccc(CC)c1NC(=S)NCCc1ccc(O)c(O)c1	2	20	1	9	.	.	.
N#CC1(c2ccc(NC(=O)c3ccccc3F)cc2)CCCC1	4	-6	1	-2	91	84	.
CCCn1c(SCC(=O)Nc2cc(S(=O)(=O)N3CCOCC3)ccc2OC)n[nH]c1=O	3	0	1	23	91	96	.
O=C(c1ccncc1)c1ccc(N2CCN(C3CC(=O)N(Cc4cccs4)C3=O)CC2)cc1 (stereo not given)	-3	18	1	-10	.	.	.
Cc1ccc2c(c1)-c1cc(C)nn1C(c1ccc3c(c1)OCO3)N2 (stereo not given)	-4	98*	1	2	94	73	95*
COc1ccc(CC2NCCC3(O)CCCCC23)cc1 (stereo not given)	-4	68*	1	-7	88	91	-7
CCOc1ccc(N2CC(O)=C(c3ccccc3)C2=N)cc1	-3	-3	1	-12	.	.	.
Cn1c(=O)c2c(SCc3cccnc3)nc(C3CC3)nc2n(C)c1=O	-8	53*	1.1	7	85	84	.
CC1=C(C(=O)OC2CCCCC2)C(c2cccnc2)n2nnnc2N1 (stereo not given)	-7	14	1.1	-9	83	89	.
Cc1cc(C)n(CC(=O)N/N=C/c2cccs2)n1	-6	-6	1.1	-12	102	95	.
O=S(=O)(/N=C(/Nc1ccc(F)c(F)c1F)c1ccccc1)c1ccccc1	-5	89*	1	-8	92	87	-12
CC(=O)Nc1ccc(S(=O)(=O)Nc2cccc(-c3cn4cccnc4n3)c2)cc1	-1	0	1	-6	.	.	.
CC1CC2(C)Oc3ccccc3CC2C(C)C1CNCCCN(C)C (stereo not given)	-5	100*	1	-10	.	.	23
SMILES	TNAP inh hi DEA	L major viab	TNAP act hiacc	TNAP inh no acc	HCT116 bCat-KO	PTEN del growth	Lmaj promast 1uM
O=C1CC(c2ccc(Br)cc2)NC(c2ccc(Br)cc2)C1c1ccccc1 (stereo not given)	-4	90*	1	-13	55	66	-4
CC(=O)c1cccc(S(=O)(=O)N2CCN(c3nc4cc(C)cc(C)c4cc3C#N)CC2)c1	-1	50*	1	-2	79	77	-14
CCOC(=O)c1cnc(-c2ccccc2)nc1-c1ccccc1	-5	24	1	-4	.	.	.
O=Cc1ccc(Oc2cc(-c3ccccc3)nc(-c3ccccc3)n2)cc1	-1	57*	1	-10	86	91	-14
CN(C)CCCN1c2ccccc2CCc2ccc(Cl)cc21	-1	99*	1	-8	1.7*	1.6*	20
CC(C)CN(C(=O)c1ccc(=O)n(C)n1)c1nc2ccccc2s1	-4	57*	1	-8	72	75	-17
CC1=NN(/C(=N\c2nnc(C)s2)Nc2ccc(C(C)(C)C)cc2)[C@H](c2ccc(C)cc2)S1	-4	64*	1	-8	63	66	29
C=CCNC(=S)N(CC)c1cccc2ccccc12	-2	6	1	-6	.	.	.
COc1cc(CN2CCC(C(=O)N3CCN(c4ccccc4F)CC3)CC2)ccc1O	-2	63*	1	-7	81	81	.
Cc1ccc(C(C)C)c(OCc2nn(CC(=O)c3ccc(Cl)cc3)c3[n+]2CCCCC3)c1	-1	98*	1	4	.	.	11
CC(C)CCn1c(O)c(N=Nc2ccccn2)c2ccccc21	8	69*	0.9	2	89	89	-7
Cc1cc(C)c2cc(C=O)c(Cl)nc2c1	-5	58*	1.1	-8	.	.	-7
CCNC(=O)OCCC12CC3CC(CC(C3)C1)C2	1	86*	1	3	80	95	-11
COC(=O)CSc1nn(-c2ccc(F)cc2)c(=S)s1	1	-6	1	-3	.	.	.
CC1=CC(C)(C)Nc2ccc(OC(=O)c3ccco3)cc21	-3	101*	1	-11	1.6*	1.3*	2
CC1CCN(S(=O)(=O)c2ccc(S(=O)(=O)N3CCN4CCCC4C3)cc2)CC1 (stereo not given)	-8	.	1.1	-13	.	.	.

Assay outcomes (PubChem)
